# Source: PubChem (several laboratories)
# Sampled rows, rich in hits. Any-hit rate of the full collection: about 2.6%.
# SENP6 block: SENP6 protease inhibitors, primary screen, biochemical, luminescence, uHTS. Sentrin-specific protease 6 (Homo sapiens), Q9GZR1. Recombinant SENP6 catalytic domain, aminoluciferin luminescence. inhibition, % at 10 µM. 330,000 compounds, 1.8% hits. AID 2599, 2010;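 active = inhibition above about 50% at the single tested dose, limit read from the data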;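 also: plate controls were DMSO wells with enzyme for no effect and DMSO wells lacking enzyme for full effect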
# SENP8 block-1: SENP8 protease inhibitors, primary screen, biochemical, luminescence; Sentrin-specific protease 8 (Homo sapiens), Q96LD8; purified SENP8, Z-RLRGG-aminoluciferin cleavage; inhibition, % at 10 µM; 330,000 compounds, 1.2% hits; AID 2540, 2010; in the data active = inhibition above about 50%
# Target sequence (Q96LD8 whole entry, looked up): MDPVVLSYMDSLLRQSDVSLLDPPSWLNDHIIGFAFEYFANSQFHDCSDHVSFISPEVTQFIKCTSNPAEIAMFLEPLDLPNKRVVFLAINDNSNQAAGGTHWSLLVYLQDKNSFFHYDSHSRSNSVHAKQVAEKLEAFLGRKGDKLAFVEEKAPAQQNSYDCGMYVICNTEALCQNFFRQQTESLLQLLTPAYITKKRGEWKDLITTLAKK
# UCH37 DUB inh: inhibitors of human UCH37 deubiquitinase, primary screen, biochemical, Ub-AMC cleavage, fluorescence; Ubiquitin carboxyl-terminal hydrolase isozyme L5 (Homo sapiens), Q9Y5K5; purified proteasome/UCH37; inhibition, % (concentration not given with the values); 330,000 compounds, 0.33% hits;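 active = mean inhibition over replicate wells above about 20%, limit read from the data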;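 also: 0% = compound-free wells with enzyme and 100% = wells lacking proteasome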
# Target sequence (Q9Y5K5 whole entry, looked up): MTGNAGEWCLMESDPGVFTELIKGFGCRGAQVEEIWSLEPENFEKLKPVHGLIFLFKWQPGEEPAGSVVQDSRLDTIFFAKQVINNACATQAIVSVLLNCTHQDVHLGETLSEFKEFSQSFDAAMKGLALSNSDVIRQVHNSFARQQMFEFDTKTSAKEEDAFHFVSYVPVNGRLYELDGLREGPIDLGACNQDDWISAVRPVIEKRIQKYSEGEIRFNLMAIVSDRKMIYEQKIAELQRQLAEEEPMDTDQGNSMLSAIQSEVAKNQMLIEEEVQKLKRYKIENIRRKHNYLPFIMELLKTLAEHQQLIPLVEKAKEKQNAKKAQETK
#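 Test system – human UCH37 enzyme supplied as purified proteasome complex · Incubation – 30 min preincubation with enzyme, 25 min cleavage at room temperature · Detection – AMC fluorescence from Ub-AMC cleavage, excitation 355 nm, emission 460 nm · Benchmarks – no-proteasome wells (full inhibition) and compound-free wells (no inhibition)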
# SENP1 FRET inh: human SENP1 catalytic domain inhibitors, primary screen, biochemical, FRET, uHTS; 360,000 compounds, 0.21% hits; inhibition, % at 10 µM; recombinant SENP1 catalytic domain, CyPet-SUMO1-YPet FRET cleavage; Sentrin-specific protease 1 (Homo sapiens), Q9P0U3; AID 624204, 2012;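 active = inhibition at least 30% at 10 µM, raw YFP signal under a set limit, fluorescence ratio 0.5 to 1.5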;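 also: 0% = enzyme with DMSO and 100% = no enzyme wells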
#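 Material: hSENP1 catalytic domain, recombinant; medium: Tris pH 8 with BME, BSA, NP40 and catalase; compound: single concentration of 10 µM compound, 0.5% DMSO final; technique: FRET read of cyan and yellow fluorescence; timing: 50 min enzyme reaction, room temperature, light-protected; reagent: SFCypet-SUMO1-SFYpet substrate at 25 nM; control set: no-enzyme low, enzyme-DMSO high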
# SENP7 inh: SENP7 protease inhibitors, primary screen, biochemical, luminescence, uHTS. recombinant SENP7, Z-RLRGG-aminoluciferin luminescence, 40 min. inhibition, % at 5 µM. 330,000 compounds, 1.5% hits. AID 434973, 2010;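 active = inhibition above about 50% at the single test dose, limit read from the data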;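 also: plate controls were DMSO with enzyme for no effect and no enzyme buffer wells for full effect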
# SENP8 block-2: human SENP8 protease inhibitors, primary screen, biochemical, fluorescence, Nedd8 protein substrate, uHTS | Sentrin-specific protease 8 (Homo sapiens), Q96LD8 | recombinant SENP8 | inhibition, % at 20 µM | 360,000 compounds, 0.64% hits | AID 602440, 2012; in the data active = inhibition mostly above about 40%, no sharp cut-off; inactive = mostly below about 27%
# The depositor's hits bear a star; i = inactive; . = no result shown.
SMILES,SENP6 block,SENP8 block-1,UCH37 DUB inh,SENP1 FRET inh,SENP7 inh,SENP8 block-2
Cc1n[nH]c(=S)n1N=Cc1c(O)ccc2ccccc12,.,.,0,.,.,.
O=C(NCCCN1CCOCC1)/C(=C/c1ccc(-c2cccc([N+](=O)[O-])c2)o1)NC(=O)c1ccccc1,.,.,.,-2,.,28
O=C(Nc1nc2ccccc2[nH]1)C1CC1,-32,-6,4,1,-13,21
Cc1c(C(=O)NCc2ccccc2)oc2c1C(=O)CCC2,1,6,25*,1,-2,25
O=c1cc(-c2ccccc2)oc2ccc3ccccc3c12,.,.,.,2,.,7
NC(=S)NN=C1CCSc2ccc3ccccc3c21,.,.,3,.,.,.
Cc1ccc(C(=O)/C=C/c2cn(CN3CCN(C)CC3)c3ccccc23)cc1,12,-11,-9,-23,-4,-279
COc1cc(CO)cc(-c2cc(CO)cc(OC)c2OC)c1OC,-1,12,26*,3,0,10
COc1cc(C=NNC(=O)c2cncc(Br)c2)cc([N+](=O)[O-])c1O,.,.,14,.,.,.
CC(=NNC(=O)C1CC1(c1ccccc1)c1ccccc1)c1cccs1 (centres undefined),.,.,2,.,.,.
COc1ccc(/C=C/C(=O)NCC(=O)NN=C(C)Cc2ccccc2)cc1,.,.,5,.,.,.
Cc1ccc(-c2csc(NC(=O)C3=COCCO3)n2)cc1,70*,33,2,2,59*,-11
COc1ccccc1C=NNC(=O)c1cc2c(OC)c(OC)ccc2[nH]1,.,.,-8,.,.,.
CCC(C)NC(=O)CON=Cc1ccccc1OC(F)F (centres undefined),.,.,1,.,.,.
CCC(C)NC(=O)C1CCN(S(=O)(=O)N2CCCC2)CC1 (centres undefined),-25,-2,0,1,3,2
O=[N+]([O-])c1cc(/C=N/N2CCN(C3c4ccccc4-c4ccccc43)CC2)ccc1Cl,6,2,.,1,2,47*
COc1ccccc1C(=O)Nc1nc2ccccc2[nH]1,98*,97*,.,1,101*,-23
O=C(NC(=O)c1ccccc1O)c1ccc2c(c1)CCO2,65*,51*,4,-1,42,-33
O=[N+]([O-])c1ccc(N=Nc2ccc(O)c3ccccc23)cc1,.,.,7,-17,.,45*
O=C(CSc1nnc(SCc2ccccc2)s1)NN=C/C=C/c1ccco1,.,.,5,.,.,.
C=CCn1cnc2c(c1=O)c1nc3ccccc3nc1n2N=Cc1cccc(OC)c1,.,.,1,.,.,.
N#CC1=C2SCN(Cc3ccco3)CN2C(=O)CC1c1c(F)cccc1Cl (centres undefined),0,11,4,-9,6,36*
CCN(C(=S)Nc1cc(S(=O)(=O)N2CCOCC2)ccc1Cl)c1cccc2ccccc12,77*,58*,-26,-13,39,-388
Cn1cccc1/C=C1\SC(=Nc2cccc(O)c2)NC1=O,78*,54*,.,-118,52*,14
COc1ccccc1Cn1c(/C=C/c2ccccc2)nc2ccccc21,11,2,i,3,5,-324
SMILES,SENP6 block,SENP8 block-1,UCH37 DUB inh,SENP1 FRET inh,SENP7 inh,SENP8 block-2
CCC(C)[C@@H](N)C(=O)NN=Cc1cccc2nccnc12 (some centres undefined),.,.,4,.,.,.
O=C(Nc1nc2ccccc2[nH]1)C1CCCO1 (centres undefined),-20,-7,1,3,1,24
Cn1c(=NC(=O)c2ccccc2[N+](=O)[O-])sc2cc(S(C)(=O)=O)ccc21,30,-6,.,-2,57*,20
CCC(CN(C)C)Oc1cc(NCc2ccccc2)c2ncn(C(C)C)c2c1 (centres undefined),-5,83*,.,-31,87*,12
Cc1ccc(NC(=O)c2nsc(Cl)c2Cl)cc1,54*,31,-9,0,62*,7
O=C1C(Cl)=C(NCc2ccco2)C(=O)c2ccccc21,.,.,6,2,.,46*
O=[N+]([O-])c1cc(C=Nn2cnnc2)ccc1N1CCCC1,.,.,21*,.,.,.
CCN(CC)c1ccc(N2C(=O)CSC2=S)cc1,7,3,3,7,14,55*
COc1cccc2c1C(=O)c1c(O)c3c(c(O)c1C2=O)C[C@](O)(C(C)=O)C[C@H]3O[C@@H]1C[C@@H](N)[C@@H](O)[C@@H](C)O1,13,11,7,106,10,41*
O=C(CSc1ccccc1)Nc1ccc(-c2nc3ccccc3[nH]2)cc1,-13,-18,.,2,23,-70
CCc1ccc[n+](-c2[nH]c(=O)sc2C=N/N=C(\[O-])c2cccnc2)c1,.,.,18,.,.,.
c1ccc(C2=NOC(c3nnc(-c4ccccc4)o3)C2)cc1 (centres undefined),-2,-2,33*,0,7,6
O=C(O)COc1ccccc1/C=N/NC(=O)CSc1nnc(SCc2ccccc2)s1,56*,24,.,2,14,22
COC(=O)c1ccccc1NC(=S)NC(=O)c1ccc2c(c1)OCO2,5,0,-4,4,-6,-394
COc1cc(/C=C2/C(=N)N3C(=NC2=O)SN=C3S(C)(=O)=O)ccc1OC(=O)c1ccco1,25,19,12,-58,15,-13
COC(=O)c1[nH]c2cc(OC)c(OC)cc2c1C=NNc1ccccc1,.,.,-63,.,.,.
O=C(NCCCN1CCOCC1)C(=O)NN=Cc1ccccc1,.,.,0,.,.,.
CCC(C(=O)Oc1c(C(C)C)cccc1C(C)C)c1ccccc1 (centres undefined),-21,0,33*,0,3,17
O=[N+]([O-])c1cc(Cl)cc(C=NNC(=S)Nc2cc(S(=O)(=O)N3CCOCC3)ccc2Cl)c1O,.,.,23*,.,.,.
CCOC(=O)c1ccc(NC2=CC(=O)C(=O)c3ccccc32)cc1,32,9,5,12,9,82*
CCS(=O)(=O)c1ccc2oc(Nc3ccc(OC)c(OC)c3)nc2c1,-23,-20,5,0,-5,-1
COc1cc(NS(=O)(=O)c2ccc(C)cc2)c2c(c1N)C(=O)c1ccccc1C2=O,.,.,.,18,.,41*
O=C(CCc1ccc(S(=O)(=O)N2CCOCC2)cc1)N/N=C/c1ccc(O)c(O)c1O,-5,-3,.,3,8,39*
O=C1CSCC(=O)N1c1ccccc1,-8,0,-3,2,4,22
COc1ccc(C(=O)Nc2nc3ccccc3s2)cc1OC,21,6,0,-2,15,-102
